Test results as given in the EternaBench riboswitch data.

Tested on: MS2 coat protein
Test: apparent Kd, MS2 coat protein; higher = weaker binding; RNA-MaP array; theophylline 2 mM where present
Outline: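 Designs were transcribed by stalled E. coli RNA polymerase on Illumina sequencing-chip clusters. They were titrated with SNAP-549-labelled MS2 coat protein from 0.7 or 1.5 nM, doubling to 3 µM, in 100 mM Tris-HCl pH 7.5, 80 mM KCl, 4 mM MgCl2, BSA, DTT, yeast tRNA and Tween-20, without and then with constant ligand. The apparent Kd is the median of filtered per-cluster fits after normalisation of green signal to red-channel RNA signal and control-cluster median Fmax.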

[1] = designed as: ON switch for theophylline, no ligand
[2] = ligand present: theophylline, designed as: ON switch for theophylline
[3] = designed as: OFF switch for theophylline, no ligand
[4] = ligand present: theophylline, designed as: OFF switch for theophylline

## UGAUCCUACAGAGAUACCAGUGCCACUAAAUAACUAAACACAUGAGGAUCACCCAUGUAACACCCUUGGCAGCUCAACUAAAGGG
[1]
  apparent Kd: 27.4 nM
[2]
  apparent Kd: 19.2 nM

## CUCUGAGUCCGAAAGGACUCAGAGGCGGAUACCAGCGAGGUCCAUCGCCCUUGGCAGCCGAACAUGAGGAUCACCCAUGUCGGUA
[1]
  apparent Kd: 10.5 nM
[2]
  apparent Kd: 14.5 nM

## AUAAAUAUAACCGAUACCAGCCUUAUACAUGAGGAUCACCCAUGUUAUGCUUCCUUUCUUGGCCCUUGGCAGCGGAAAUGGGUAA
[1]
  apparent Kd: 57.9 nM
[2]
  apparent Kd: 26.4 nM

## ACGAUACGACAUGAGGAUCACCCAUGUGAUACCAGCGUGGAAACACGCCCUUGGCAGCACAAAUACUCCAGAAACGUAUCGAAAA
[3]
  apparent Kd: 239 nM
[4]
  apparent Kd: 389 nM

## CAUACUUUAGUAUGUAAUGUGGACAGUGAUACCAGAUACGAAAGUAUCCCUUGGCAGCACAACAUGAGGAUCACCCAUGUAUUUU
[1]
  apparent Kd: 19.4 nM

## AGUACUCGAACGGAUACCAGCCGGACAUGAGGAUCACCCAUGUCCUACCUCUGUUCGGUUGGCCCUUGGCAGCCGUUCGUGUACA
[1]
  apparent Kd: 99.4 nM
[2]
  apparent Kd: 93.3 nM

## GAAUAUUACAUGAGGAUCACCCAUGUAGAUACCAGCCUUGAUUGUGGCCCUUGGCAGCUACGCCGUGAAUGCCUCAGUUGCUUAC
[3]
  apparent Kd: 90.7 nM
[4]
  apparent Kd: 31.5 nM

## GGCCGAUGGUGCGAUACCAGCUUGAGUGUACUGGCCAGGUACAUGAGGAUCACCCAUGUAAGCCCUUGGCAGCGCGUCAGAGGCC
[4]
  apparent Kd: 35.8 nM

## AACUAAUCACAUGAGGAUCACCCAUGUGAUACCAGCUAAUCCCAAAGCCCUUGGCAGCACCUUUGGGUCCCGGUGUGUUUGAACA
[3]
  apparent Kd: 9.6 nM
[4]
  apparent Kd: 21.9 nM

## GAUGAACUAUUUGAUACCAGACUACAUGAGGAUCACCCAUGUGCGCGUCGUCCUCUGCCAGUCCCUUGGCAGCAAAUAGUUUAUC
[3]
  apparent Kd: 101 nM
[4]
  apparent Kd: 127 nM

## AAAUAAAUAACUGAUACCAGUGUACUGACAUGAGGAUCACCCAUGUUGGGUUUGGUUGUACACCCUUGGCAGCAGAAAUAUAAAA
[3]
  apparent Kd: 15.9 nM
[4]
  apparent Kd: 29.8 nM

## AGCGCAGGUCCUGAUACCAGAGACAUGAGGAUCACCCAUGUCCGAUGGUCCUGCCUCAGGCUCCCUUGGCAGCAGGGCUUGUGCU
[3]
  apparent Kd: 10.3 nM
[4]
  apparent Kd: 20.4 nM

## CGACGAUACCUGGAUACCAGCGACAUGAGGAUCACCCAUGUAUGUGGAUCAGCCAUGAUAUGCCCUUGGCAGCCACCAAAGUCGG
[3]
  apparent Kd: 14.9 nM
[4]
  apparent Kd: 51.9 nM

## AAUGCUGCCAAGGAUUCCUCAUGAGCAGAUACCAGCUAGGAAACUAGCCCUUGGCAGCUGCAACAUGAGGAUCACCCAUGUAAUA
[3]
  apparent Kd: 38.5 nM
[4]
  apparent Kd: 26.3 nM

## UGACAUUGCUCAGAUACCAGACAUGAGGAUCACCCAUGUGCCAAAACGUACUAAAUAAAUGUCCCUUGGCAGCUGAGCAAUGUCU
[3]
  apparent Kd: 12.6 nM
[4]
  apparent Kd: 126 nM

## ACCCAUAAUUGGGCGGGUGGAUUGAGUGAUACCAGUCGUAUACAUGACCCUUGGCAGCACCGACAUGAGGAUCACCCAUGUGCCA
[1]
  apparent Kd: 39.7 nM
[2]
  apparent Kd: 99.8 nM

## AGAUAACAUGGUUUAAUAAGUUAAACUGAUACCAGUGUAUAUAAUCACCCUUGGCAGCAGCAACAUGAGGAUCACCCAUGUAAUA
[1]
  apparent Kd: 17.2 nM
[2]
  apparent Kd: 21.9 nM

## AACAUGGGAUUAAAAUAAAUAAUAACUGAUACCAGACUAUAUAAUGUCCCUUGGCAGCAGAUACAUGAGGAUCACCCAUGUAUUA
[3]
  apparent Kd: 12.9 nM
[4]
  apparent Kd: 23.8 nM

## AUCGUACCUGAUGAUACCAGCAAGUGAUCAUAACAUGAGGAUCACCCAUGUAAUCAGUGAUGCCCUUGGCAGCAUAAUCGAUACA
[1]
  apparent Kd: 178 nM
[2]
  apparent Kd: 140 nM

## AAUAACAUGAGGAUCACCCAUGUAAAAGAUACCAGAUGCAUGAUGAUCCCUUGGCAGCUUAACGCUGAUUGGAAACAAUCAGCGA
[1]
  apparent Kd: 39 nM
[2]
  apparent Kd: 37.6 nM

## ACGUCAUGGAGAACGUGACGACUUAUCGAUACCAGCGAUUGAGAGCGCCCUUGGCAGCGAACAUGAGGAUCACCCAUGUCAAGGG
[1]
  apparent Kd: 29.7 nM
[2]
  apparent Kd: 42.1 nM

## UGGUACAUGAGGAUCACCCAUGUGCCGGAUACCAGAGAGCCGGCUCUCCCUUGGCAGCUGGCGCGACAUGAGGAUCACCCAUGUG
[3]
  apparent Kd: 25.2 nM
[4]
  apparent Kd: 38.4 nM
